# Rows were chosen to be rich in hits. Some 2.2% of all compounds tested hit in one or more screens of this group.
# RanGTP-Impb inh: inhibitors of RanGTP-importin-beta interaction, primary screen, biochemical, FRET, CFP-Ran, YFP-importin-beta, homogeneous; cell-free CFP-Ran/YFP-importin-beta FRET ratio; inhibition, % (no concentration beside the values); hit rate 1.1% among 300,000; AID 2216;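 active means more than half of the replicate wells show a fall in the fluorescence ratio signal beyond about 16%, limit read from the data, passing the limit was not always enough; inconclusive means exactly half of the replicate wells pass the set limit; inactive means fewer than half of replicates pass the limit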;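 further: 0% = DMSO wells and 100% = Ran loaded with GDP instead of GTP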
# eIF4E 4G PPI: inhibitors of eIF4E and eIF4G interaction in translation initiation; TR-FRET eIF4E-eIF4GI(517-606) binding, 2 h; inhibition, % at 21.7 µM; hit rate 0.37% among 220,000; AID 782;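 active means inhibition above about 30%, limit read from the data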;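 further: 0% = full FRET control wells and 100% = background wells lacking eIF4GI fragment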
# Runt-CBFb FRET: Runt domain-CBFb interaction inhibition | Q01196+Q13951 | Cerulean-Runt/Venus-CBFb FRET ratio 530/480, 1 h | inhibition, % at 20 µM | hit rate 0.46% among 220,000 | AID 1496;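 active means inhibition over about 50% at 20 µM in the single-dose screen, limit read from the data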;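 further: 0% = DMSO wells and 100% = excess unlabeled CBFb competitor control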
#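 test system = Cerulean-tagged RUNX1 Runt domain (FRET donor) fusion protein | reagent = Venus-CBFb binding partner, 100 nM | incubation = protein complex preformed 1 h, compound exposure 1 h, room temperature, dark | detection = FRET fluorescence | read-out basis = loss of energy transfer signal | controls = 5 µM unlabeled CBFb as full-inhibition high control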
# Hck-Nef inh: human Hck-Nef kinase inhibition. P08631. Recombinant Hck-YEEI plus Nef, Z-Lyte FRET kinase assay. inhibition, % at 20 µM. hit rate 0.68% among 220,000. AID 463187;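 active means Hck-Nef kinase inhibition above about 50%, limit read from the data; inactive means inhibition below that limit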;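 further: 0% = DMSO with Hck plus Nef and 100% = Hck alone without Nef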
# Target sequence (P08631 whole entry, looked up): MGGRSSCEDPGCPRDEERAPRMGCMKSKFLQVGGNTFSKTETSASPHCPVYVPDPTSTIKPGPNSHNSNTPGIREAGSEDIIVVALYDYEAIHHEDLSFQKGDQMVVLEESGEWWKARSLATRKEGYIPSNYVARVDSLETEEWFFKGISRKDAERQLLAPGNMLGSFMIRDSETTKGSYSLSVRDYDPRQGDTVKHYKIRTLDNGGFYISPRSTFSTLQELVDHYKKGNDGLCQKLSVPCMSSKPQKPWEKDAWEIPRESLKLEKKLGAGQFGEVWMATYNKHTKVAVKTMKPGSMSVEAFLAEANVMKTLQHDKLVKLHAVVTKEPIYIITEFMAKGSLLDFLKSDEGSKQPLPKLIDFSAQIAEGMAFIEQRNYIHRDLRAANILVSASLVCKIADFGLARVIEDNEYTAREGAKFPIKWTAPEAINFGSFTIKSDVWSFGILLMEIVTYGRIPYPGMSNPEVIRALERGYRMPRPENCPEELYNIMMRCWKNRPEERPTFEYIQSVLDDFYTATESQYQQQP
# Runt-SMMHC FRET: inhibitors of human RUNX1 Runt domain binding to CBFb-SMMHC. AID 1434. Q01196+Q13951. inhibition, % at 20 µM. Cerulean-Runt/Venus-CBFb-SMMHC FRET ratio 530/480, 1 h. hit rate 0.74% among 220,000;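 active means mean inhibition across duplicate retests at 20 µM reaching about 50%, limit read from the data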;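 further: 0% = DMSO wells and 100% = wells with excess untagged CBFb-SMMHC; inhibitors lower the FRET ratio by blocking Runt binding to CBFb-SMMHC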
# PERK inhibitor: blocks human PERK kinase; AID 1416; hit rate 0.17% among 220,000; Q9NZJ5; inhibition, % at 5.6 µM; CHO PERK-DD fusion, SEAP luminescence translation reporter;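 active means inhibition above the mean inhibition of all tested compounds plus 3 SD, set separately per screening campaign, cut at about 2.9% in these data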;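 further: PERK kinase domain activated by AP20187 dimerizer at 100 nM; 0% = DMSO with dimerizer and 100% = rapamycin at 8.4 µM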
# Hck Nef conf: Hck-Nef kinase inhibition, confirmation. shares compounds with Hck-Nef inh. Recombinant Hck-YEEI:Nef, Z-Lyte FRET kinase assay. calls only at 10 µM. hit rate 28% among 1,300. AID 463188;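 active means average inhibition of at least 50%, with Z-scores no higher than 3 in both the phospho-tyrosine peptide and fluorescence counterscreens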
# * = called active by the depositor; i = inactive; u = inconclusive; x = no result given; + = active, no number.
SMILES,RanGTP-Impb inh,eIF4E 4G PPI,Runt-CBFb FRET,Hck-Nef inh,Runt-SMMHC FRET,PERK inhibitor,Hck Nef conf
CCCCCn1c(=O)[nH]c2cc(C(=O)N3CCN(Cc4ccc5c(c4)OCO5)CC3)ccc2c1=O,-1,44*,-2,-1,1,-1,x
O=C(NCc1ccncc1)/C(=N/O)c1ccccc1,1,6,0,1,2,3,x
C=CCn1c(NS(=O)(=O)c2ccccc2)c(S(=O)(=O)c2ccc(C)cc2)c2nc3ccccc3nc21,76*,4,1,83*,4,1,i
Cc1cn(C2OC(CC(=O)Oc3ccccc3)C(O)C2O)c(=O)[nH]c1=O (stereo not drawn),4,x,x,x,x,x,x
COc1ccc(C(=O)NNC(=O)c2ccccc2[N+](=O)[O-])cc1[N+](=O)[O-],7,-1,0,18,-3,0,x
CSc1c(-c2ccccn2)c(N)nn1C(=O)C1CC1,1,-1,-2,11,-1,1,x
O=C(Cn1nnc(-c2ccc(NC(=O)c3ccccc3F)cc2)n1)NCc1ccc(F)cc1,3,3,3,61*,-3,1,i
Cc1cc(C)c(C#N)c(SC(F)F)n1,98*,-3,0,-2,-1,1,x
Cc1cc2cc(C)c(NCCNC(=O)c3ccccc3Cl)nc2cc1C,u,5,-3,-2,-5,0,x
CCN(CC)S(=O)(=O)c1ccc(OC)c(NC(=O)COc2ccccc2[N+](=O)[O-])c1,4,-4,3,53*,1,1,i
O=C(O)CCCN1C(=O)/C(=C/C=C/c2ccco2)SC1=S,-9,32*,46,84*,-3,0,i
NC(=S)N/N=C/c1coc2ccc(Br)cc2c1=O,0,7,3,73*,0,0,+
COC(=O)c1ccsc1NC(=O)CCS(=O)(=O)c1ccccc1,6,x,x,x,x,x,x
Cn1cc([N+](=O)[O-])c(C(=O)Nc2ccc(-c3nc4ccccc4[nH]3)cc2)n1,0,-5,1,-1,3,-1,x
CC1=C(C#N)C(=O)NC(=O)/C1=C/c1ccc(-c2ccc(S(N)(=O)=O)cc2)o1,-3,15,22,52*,14,1,i
CCOC(=O)c1nnc(-c2ccc(C)cc2)nc1N1CCSCC1,-1,0,-4,14,3,-1,x
CCN(CC)c1ccc2cc(-c3nnc(-c4ccc(Br)cc4)o3)c(=O)oc2c1,x,x,x,-4,x,1,x
O=C1NN(c2cccc(Br)c2)C(=O)/C1=C/c1ccc(-c2cc([N+](=O)[O-])ccc2O)o1,-10,34*,-17,98*,-40,2,+
O=C(Cc1csc(N2CCOCC2)n1)N/N=C/c1ccc(O)c(O)c1O,3,10,46,66*,26,-1,i
Cc1ccccc1-c1nc(Cc2ccccc2)no1,-2,-2,0,-1,1,0,x
CSc1ncccc1C(=O)Nc1nc2c(C)cccc2s1,-5,5,-2,3,-3,0,x
CC1CCCCN1c1nnc(NC(=O)Cn2c(=O)oc3ccccc32)s1 (stereo not drawn),u,-8,2,3,4,0,x
O=C(CNc1ccccc1)N/N=C/c1cc([N+](=O)[O-])ccc1N1CCCC1,0,-9,-6,3,-28,2,x
CCC(C)N1CC(O)=C(c2nc3ccccc3[nH]2)C1=N (stereo not drawn),-1,3,0,58*,0,-1,+
Cc1ccc(C2=NN(C(=O)CSc3nc4ncc(Cl)cc4[nH]3)C(c3ccco3)C2)cc1 (stereo not drawn),0,-4,18,77*,26,0,i
SMILES,RanGTP-Impb inh,eIF4E 4G PPI,Runt-CBFb FRET,Hck-Nef inh,Runt-SMMHC FRET,PERK inhibitor,Hck Nef conf
Nc1[nH]nc2nc(N3CCOCC3)nc(-c3ccccc3)c12,-4,-6,0,67*,4,0,+
COc1ccccc1CNC(=O)COc1ccc(Br)c(C)c1,6,x,x,x,x,x,x
COc1ccccc1CNC(=O)c1c(N)n(CCCN2CCOCC2)c2nc3ccccc3nc12,126*,8,3,52*,38,-1,i
O=c1cc(CCl)nc2sc3ccccc3n12,-2,40*,-2,61*,-6,2,i
CNC(=O)c1cc2c(=O)n3cccc(C)c3nc2n(C(C)C)c1=N,184*,6,19,172*,60*,0,x
CCOC(=O)c1nc(NNC(=O)c2ccc([N+](=O)[O-])cc2)sc1C,-2,x,x,x,x,x,x
CCCn1c(NC(=O)c2ccc(Cl)c(S(=O)(=O)N3CCCC3)c2)nc2ccccc21,-1,3,1,73*,4,-2,+
N#CC1=C(N)N2C(=C(C#N)C1c1ccc(Br)cc1)Nc1ccccc12 (stereo not drawn),23*,-2,19,7,60*,1,x
S=c1[nH]nc(-c2ccco2)n1/N=C/c1c(Cl)cccc1Cl,u,2,13,61*,14,0,i
O=c1cc(O)n(C2CCCCCC2)c(=O)[nH]1,0,x,x,x,x,x,x
CN(C)Cc1nc2ccccc2c(=O)n1CC(=O)Nc1cccc(S(=O)(=O)N2CCOCC2)c1,-1,4,2,-4,2,-1,x
CCn1c(CN2CCN(c3ccc(Cl)cc3)CC2)nc2ccccc21,x,-3,-2,4,-3,-2,x
CCOc1cc(/C=N/Nc2ncc(C)c(=O)[nH]2)ccc1O,7,x,x,x,x,x,x
O=C(CN1CCC(O)(c2ccc(F)cc2)CC1)NCc1ccc(F)cc1,2,-12,1,-3,-6,0,x
Cc1ccc(NC(=O)Nc2sc(=S)n(C)c2C)cc1,2,1,4,92*,-1,0,i
O=C(Nc1ccc2nc(-c3ccco3)c(-c3ccco3)nc2c1)N1CCN(c2ccccn2)CC1,33*,1,-30,57*,-93,0,i
Cc1c([N+](=O)[O-])c(C(=O)Nc2ccc3c(c2)OCCO3)nn1C,0,-3,-1,5,-8,1,x
O=C(O)COc1ccc(/C=N/NC(=O)c2ccc(-c3csc(Nc4ccc(Cl)cc4)n3)cc2)cc1,2,72*,28,75*,-103,1,+
Cc1ccc(NC(=O)CCC(=O)N/N=C/c2coc3ccccc3c2=O)cc1,u,0,-4,64*,-2,1,+
O=C(/C=C/N1CCOCC1)c1ccc(-c2ccccc2)cc1,0,9,-1,66*,-4,0,i
Cn1ncc2cc(NC(N)=S)ccc21,5,1,1,-2,0,2,x
